Data on three compounds can be found in ChEMBL document CHEMBL1149834, “Chromomoric acid derivatives from Tectona philippinensis” (2008).

Conditions in all cases: read-out: IZ
Test [1] concerns Escherichia coli. Put plainly: Antibacterial activity against Escherichia coli UPCC 1195 replicate 1 assessed as clearing zone at 30 ug after 24 to 48 hrs. The format is functional. Put shortly: (§1)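 Agar well diffusion. 0.1 mL of bacterial suspension in 0.1% peptone water is spread on prepoured nutrient agar and overlaid with melted NA cooled to 45 °C. Three equidistant 10 mm wells each receive 200 µL of sample in 95% EtOH. Plates are incubated at room temperature and read at 24–48 h. Clearing-zone diameters are measured in mm and averaged.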

Test [2] deals with Pseudomonas aeruginosa. Put plainly: Antibacterial activity against Pseudomonas aeruginosa UPCC 1244 replicate 1 assessed as clearing zone at 30 ug after 24 to 48 hrs. The format is functional. Put shortly:
as §1

Another test relates to Bacillus subtilis. Put plainly: Antibacterial activity against Bacillus subtilis UPCC 1149 replicate 1 assessed as clearing zone at 30 ug after 24 to 48 hrs. The format is functional. The method, boiled down:
as §1

For a further test, the system named is Staphylococcus aureus. In words: Antibacterial activity against Staphylococcus aureus UPCC 1143 replicate 1 assessed as clearing zone at 30 ug after 24 to 48 hrs. The format is functional. Put shortly: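 Agar well diffusion. Microbe suspended in 0.1% peptone water; 0.1 mL spread on prepoured nutrient agar, overlaid with melted medium cooled to 45 °C. Three 10 mm wells per plate, 200 µL sample in 95% EtOH per well. Incubated at room temperature and read at 24–48 h. Clearing-zone diameter measured in mm.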

The subject of test [3] is Trichophyton mentagrophytes. In words: Antifungal activity against Trichophyton mentagrophytes UPCC 4193 replicate 3 assessed as clearing zone at 30 ug after 3 to 5 days.
The subject of test [4] is Trichophyton mentagrophytes. In words: Antifungal activity against Trichophyton mentagrophytes UPCC 4193 replicate 1 assessed as clearing zone at 30 ug after 3 to 5 days.
For test [5], the system named is Pseudomonas aeruginosa. In words: Antibacterial activity against Pseudomonas aeruginosa UPCC 1244 replicate 2 assessed as clearing zone at 30 ug after 24 to 48 hrs. The format is functional. The method, boiled down: as §1
The test system of test [6] is Candida albicans. Put plainly: Antifungal activity against Candida albicans UPCC 2168 replicate 1 assessed as clearing zone at 30 ug after 24 to 48 hrs. The format is functional. Put shortly:
(§2)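 Yeast is suspended in 0.1% peptone water, and 0.1 mL is spread on glucose yeast peptone agar with a GYP overlay at 45 °C. Three 10 mm wells per plate each get 200 µL of sample in 95% EtOH. Plates are incubated at room temperature and observed after 24–48 h. The mean clearing-zone diameter is recorded in mm.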

In test [7] the test system is Escherichia coli. In words: Antibacterial activity against Escherichia coli UPCC 1195 replicate 3 assessed as clearing zone at 30 ug after 24 to 48 hrs. The format is functional. The method, boiled down: as §1
Test [8] has as its system Escherichia coli. Put plainly: Antibacterial activity against Escherichia coli UPCC 1195 replicate 2 assessed as clearing zone at 30 ug after 24 to 48 hrs. The format is functional. The method, boiled down:
as §1

The test system of test [9] is Candida albicans. Put plainly: Antifungal activity against Candida albicans UPCC 2168 replicate 2 assessed as clearing zone at 30 ug after 24 to 48 hrs. The format is functional. Put shortly:
as §2

For test [10], the system named is Trichophyton mentagrophytes. In words: Antifungal activity against Trichophyton mentagrophytes UPCC 4193 replicate 2 assessed as clearing zone at 30 ug after 3 to 5 days.
Test [11] relates to Pseudomonas aeruginosa. Put plainly: Antibacterial activity against Pseudomonas aeruginosa UPCC 1244 replicate 3 assessed as clearing zone at 30 ug after 24 to 48 hrs. The format is functional. Put shortly: as §1
Test [12] concerns Candida albicans. In words: Antifungal activity against Candida albicans UPCC 2168 replicate 3 assessed as clearing zone at 30 ug after 24 to 48 hrs. The format is functional. Put shortly: as §2

For the compound `O=C(N[C@H](CO)[C@H](O)c1ccc([N+](=O)[O-])cc1)C(Cl)Cl` [CHLORAMPHENICOL], the zone of inhibition at 30 µg/disc turned out to be 23 mm in the test on Escherichia coli [1], 14 mm in the test on Pseudomonas aeruginosa [2], 20 mm with Bacillus subtilis and 25 mm with Staphylococcus aureus.

As to `C/C=C/C(=O)C[C@H]1C(=O)C=C[C@@]1(O)CCCC[C@@H]1CCC(=O)O1`, the zone of inhibition at 30 µg/disc was 13 mm in [3]; 13 mm in test [4]; 12 mm in the test with Pseudomonas aeruginosa [5]; 13 mm with Candida albicans [6]; 12 mm in the test on Escherichia coli [7]; 12 mm in the test with Escherichia coli [8]. For the same compound, the zone of inhibition at 30 µg/disc is 13 mm in the test on Candida albicans [9]; 13 mm in [10]; 12 mm in the test on Escherichia coli [1]; 12 mm with Pseudomonas aeruginosa [11]; 12 mm in the test with Pseudomonas aeruginosa [2]; 13 mm with Candida albicans [12].

Take `CC[C@@H]1O[C@H]1/C=C1/C(=O)C=C[C@@]1(O)CCCC[C@@H]1CCC(=O)O1`: the zone of inhibition at 30 µg/disc in [3] came out at 12 mm; in test [4], 12 mm; in the test on Pseudomonas aeruginosa [5], 12 mm; in the test with Candida albicans [6] it was 13 mm; in the test on Escherichia coli [7], 12 mm; in the test with Escherichia coli [8], 12 mm. The zone of inhibition at 30 µg/disc in the test on Candida albicans [9] was 13 mm; in test [10] it was 12 mm; with Escherichia coli [1] it was 12 mm; in the test with Pseudomonas aeruginosa [11], 12 mm; in the test with Pseudomonas aeruginosa [2], 12 mm; in the test with Candida albicans [12], 13 mm.
